What is called IC50 is the concentration that gives 50% inhibition.

Calls of active or inactive are those of the source. The calls are words filed in the database; no cut-off is given here.

The values that follow come from ChEMBL document CHEMBL3861989, “Amending HIV Drugs: A Novel Small-Molecule Approach To Target Lupus Anti-DNA Antibodies” (J Med Chem, 2016).

Data set [1] has as its system Mus musculus. The experiment in a line: Toxicity in CD-1 mouse assessed as tissue abnormalities administered daily for 1 week. In kind it is organism-based. As to conditions: in vivo, 168 h.
Data set [2] is described as follows: (§1) Binding affinity to mouse anti-dsDNA monoclonal antibody R4A assessed as inhibition of RA4 binding to DWEYS peptide preincubated for 1 hr followed by DWEYS peptide addition measured after 1 hr by ELISA. The gist of the method: (§2)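 Competitive ELISA: plates coated with DWEYS peptide overnight at 37 °C uncovered, blocked 3% BSA/PBS 1 h 37 °C. Compounds at varying concentrations preincubated with R4A (20 µg/mL) 1 h 37 °C, then added to washed wells 1 h 37 °C. Detection with alkaline phosphatase anti-mouse IgG (1:1000, 1 h RT), pNPP substrate 30–60 min, absorbance 405 nm.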
For orientation: An ELISA detects its analyte on a solid surface through an enzyme-linked reagent.

The species named for data set [3] is Mus musculus. The data set is described as §1. The gist of the method:
as §2

In data set [4] the test system is Mus musculus. The experiment in a line: Toxicity in CD-1 mouse assessed as behavioral changes administered daily for 1 week. In kind it is organism-based. As to conditions: in vivo, 168 h.
For data set [5], the species on record is Mus musculus. The experiment in a line: Binding affinity to mouse anti-dsDNA monoclonal antibody R4A assessed as inhibition of RA4 binding to mouse kidney glomeruli antigens by measuring suppression of antibody deposition in kidney glomeruli at 50 uM preincubated for 1 hr followed by glomeruli addition by fluorescence microscopic analysis. The gist of the method: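 Murine glomeruli isolated and adhered to glass slides. R4A (20 µg/mL) preincubated with compound (50 µM) 1 h at 37 °C, then applied to glomeruli 1 h at room temperature. Bound antibody detected with FITC-conjugated anti-mouse IgG, PBS washes, fluorescence imaging.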

The species named for data set [6] is Mus musculus. The experiment in a line: Neuroprotective activity in C57BL/6 mouse assessed as inhibition of R4A-induced hippocampal neuron apoptosis at 50 uM pretreated to mouse followed by R4A injection measured after 1 day by TUNEL assay. It counts as functional. Summed up: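 Male C57BL/6 mice (30–34 g) anesthetized with 2.5% avertin ip. R4A (20 µg/mL) preincubated with vehicle or compound (50 µM) and injected stereotaxically (2 µL) into dorsal hippocampus CA1.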

Data set [7] deals with Mus musculus. Kind of data set: Inhibition of IgG level in glomeruli of NZB/NZW F1 mouse systemic lupus erythematosus model at 5 mg/kg/day, ip bid administered on day 1 at 22 weeks of age. In kind it is functional, organism-based. The gist of the method: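 Female NZB/W F1 mice dosed ip twice daily (5 mg kg−1 day−1) from 22 weeks of age. Formalin-fixed, paraffin-embedded terminal kidney sections from three representative mice per group stained for mouse IgG in glomeruli.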

Data set [8] has as its system Mus musculus. Kind of data set: Toxicity in NZB/W F1 mouse systemic lupus erythematosus model assessed as body weight loss at 5 mg/kg/day, ip bid administered on day 1 at 22 weeks of age measured daily during compound dosing up to 34 weeks of age. As to conditions: in vivo. In kind it is organism-based. Summed up:
(§3)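 Female NZB/W F1 mice from 22 weeks of age, before severe proteinuria, grouped by matched mean proteinuria and body weight (n = 10/group). Vehicle or compound at 5 mg kg−1 day−1 given ip twice daily. Body weight weekly, proteinuria every 2 weeks. Removal on ≥20% weight loss, prostration, or ≥3+ proteinuria two consecutive weeks; study end at 46 weeks.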

Data set [9] concerns Mus musculus. Kind of data set: anti-DWEYS peptide reactivity in serum of NZB/NZW F1 mouse systemic lupus erythematosus model at 5 mg/kg/day, ip bid administered on day 1 to 71.
The test system of data set [10] is Mus musculus. Kind of data set: Toxicity in CD-1 mouse assessed as drug tolerance at 1 mg/kg, iv as infusion or 10 mg/kg via oral gavage measured up to 60 mins for iv dosing or up to 240 mins for oral gavage. It counts as organism-based. As to conditions: in vivo.
Data set [11] concerns Mus musculus. Kind of data set: Increase in disease free survival in NZB/W F1 mouse systemic lupus erythematosus model at 5 mg/kg/day, ip bid administered on day 1 at 22 weeks of age measured daily during compound dosing up to 34 weeks of age. It counts as functional, organism-based. The gist of the method:
as §3

For data set [12], the system named is Mus musculus. The experiment in a line: Induction of delayed onset of systemic lupus erythematosus disease in NZB/W F1 mouse model at 5 mg/kg/day, ip bid administered on day 1 at 22 weeks of age measured daily during compound dosing up to 34 weeks of age. In kind it is functional. The gist of the method:
as §3

Data set [13] has as its system Mus musculus. Kind of data set: Reduction in interstitial inflammation score in kidney of NZB/NZW F1 mouse systemic lupus erythematosus model at 5 mg/kg/day, ip bid administered on day 1 at 22 weeks of age measured daily during compound dosing at 60 weeks by conglomerate blinded analysis. It counts as functional, organism-based. Summed up: (§4)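 Female NZB/W F1 mice dosed ip twice daily (5 mg kg−1 day−1) from 22 weeks of age. Formalin-fixed, paraffin-embedded kidney sections stained with H&E and scored blind by one investigator, 0–3+ each for glomerular sclerosis, hypercellularity, crescents, interstitial nephritis and perivascular infiltrates. Combined scores assessed at 60 weeks.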

Data set [14] has as its system Mus musculus. Kind of data set: Reduction in glomerular sclerosis score in kidney of NZB/NZW F1 mouse systemic lupus erythematosus model at 5 mg/kg/day, ip bid administered on day 1 at 22 weeks of age measured daily during compound dosing at 60 weeks by conglomerate blinded analysis. It counts as functional, organism-based. Summed up: as §4
Data set [15] deals with Mus musculus. The experiment in a line: Inhibition of glomerulonephropathy in kidney of NZB/NZW F1 mouse systemic lupus erythematosus model at 5 mg/kg/day, ip bid administered on day 1 at 22 weeks of age measured at 60 weeks by hematoxylin and eosin staining based assay. In kind it is functional, organism-based. The gist of the method: as §4
Data set [16] has as its system Mus musculus. Kind of data set: Reduction in crescents score in kidney of NZB/NZW F1 mouse systemic lupus erythematosus model at 5 mg/kg/day, ip bid administered on day 1 at 22 weeks of age measured daily during compound dosing at 60 weeks by conglomerate blinded analysis. It counts as functional, organism-based. The gist of the method: as §4
The test system of data set [17] is Mus musculus. Kind of data set: Inhibition of lymphocyte aggregation in kidney of NZB/NZW F1 mouse systemic lupus erythematosus model at 5 mg/kg/day, ip bid administered on day 1 at 22 weeks of age measured at 60 weeks by hematoxylin and eosin staining based assay. In kind it is functional, organism-based. Summed up: as §4
Data set [18] has as its system Mus musculus. Kind of data set: Reduction in glomerular cellularity score in kidney of NZB/NZW F1 mouse systemic lupus erythematosus model at 5 mg/kg/day, ip bid administered on day 1 at 22 weeks of age measured daily during compound dosing at 60 weeks by conglomerate blinded analysis. In kind it is functional, organism-based. The gist of the method: as §4
In data set [19] the test system is Mus musculus. Kind of data set: Toxicity in NZB/W F1 mouse systemic lupus erythematosus model assessed as prostration at 5 mg/kg/day, ip bid administered on day 1 at 22 weeks of age measured daily during compound dosing up to 34 weeks of age. In kind it is organism-based. As to conditions: in vivo. Summed up:
as §3

The test system of data set [20] is Mus musculus. The experiment in a line: Inhibition of tubule dilation and casts in kidney of NZB/NZW F1 mouse systemic lupus erythematosus model at 5 mg/kg/day, ip bid administered on day 1 at 22 weeks of age measured at 60 weeks by hematoxylin and eosin staining based assay. In kind it is functional, organism-based. The gist of the method: as §4
For data set [21], the species on record is Mus musculus. The experiment in a line: Binding affinity to mouse anti-dsDNA monoclonal antibody R4A assessed as inhibition of RA4 binding to DWEYS peptide at 5 to 50 uM preincubated for 1 hr followed by DWEYS peptide addition measured after 1 hr by ELISA. Summed up: as §2

As for `CNCCCN[C@H](CN[C@@H](Cc1ccccc1)C[C@H](O)[C@H](Cc1ccccc1)NCCOc1c(C)cccc1C)C(C)C`, the Activity entry with Mus musculus [1] and in the data set on Mus musculus [4] was “Non-Toxic” each time. Further, the IC50 in data set [2] turned out to be 2.08 µM. Further, the inhibition entry in the data set listed under Mus musculus [3] is “Dose-dependent effect”. The inhibition entry in the data set listed under Mus musculus [5] was “Active”.

In the case of `Cc1c(O)cccc1CN[C@@H](CSc1ccccc1)[C@H](O)CN1C[C@H]2CCCC[C@H]2C[C@H]1CNC(C)(C)C`, the Activity result in the data set on Mus musculus [1] and in the data set with Mus musculus [4] was “Non-Toxic” in each case. The IC50 in data set [2] came out at 7.27 µM. Besides, the inhibition result in the data set listed under Mus musculus [3] is “Dose-dependent effect”. Further, the inhibition entry in the data set filed under Mus musculus [6] and in the data set filed under Mus musculus [5] was “Active” each time.

Consider `CC(C)(C)NC[C@@H]1CC2CCCCC2CN1C[C@@H](O)[C@H](Cc1ccccc1)NC[C@H](CCN)NCC1Nc2ccccc2CC1O` (stereo partly drawn), for which the inhibition result in the data set on Mus musculus [7], in the data set on Mus musculus [9], with Mus musculus [15], with Mus musculus [17], in the data set listed under Mus musculus [6] and in the data set listed under Mus musculus [5] was “Active” in each case. Moreover, the inhibition result in the data set with Mus musculus [20] is “Active”. For the same compound, the Activity is on record as less than 20% in the data set on Mus musculus [8]; “Non-Toxic” with Mus musculus [1]; “Non-Toxic” with Mus musculus [10]; “Non-Toxic” with Mus musculus [4]; “Non-Toxic” in the data set with Mus musculus [19]. Further, the outcome in the data set with Mus musculus [11], with Mus musculus [13], with Mus musculus [14], in the data set with Mus musculus [16] and in the data set on Mus musculus [18] was Active. Further, the Time in the data set on Mus musculus [12] is reported as 26 - 36 weeks. Besides, in data set [2], the IC50 was found to be 4.5 µM. The inhibition entry in the data set filed under Mus musculus [3] is “Dose-dependent effect”.

In the case of `CC(C)(C)NC(=O)[C@@H]1CN(Cc2cccnc2)CCN1C[C@@H](O)C[C@@H](Cc1ccccc1)C(=O)N[C@H]1c2ccccc2C[C@H]1O`, the inhibition entry in the data set filed under Mus musculus [21] was “Active”.

As to `Cc1cccc(C)c1OCC(=O)N[C@@H](Cc1ccccc1)[C@@H](O)C[C@H](Cc1ccccc1)NC(=O)[C@H](C(C)C)N1CCCNC1=O`, the inhibition entry in the data set filed under Mus musculus [21] is “Active”. Moreover, the inhibition entry in the data set filed under Mus musculus [3] was “Dose-dependent effect”.

For the compound `CC(C)(C)NC[C@@H]1CNCCN1C[C@@H](O)C[C@H](CN[C@H]1c2ccccc2C[C@H]1O)Cc1ccccc1`, the IC50 in data set [2] was 42.7 µM.

With `Cc1c(O)cccc1C(=O)N[C@@H](CSc1ccccc1)[C@H](O)CN1C[C@H]2CCCC[C@H]2C[C@H]1C(=O)NC(C)(C)C`, the inhibition result in the data set filed under Mus musculus [21] and in the data set listed under Mus musculus [5] was “Active” in each case. Also, in the data set listed under Mus musculus [3], the inhibition entry is “Dose-dependent effect”.
